Published values collected from several papers.
Each line is one published result; the experiments were not run side by side.
Observed: binding
PIK3CB: Phosphatidylinositol 4,5-bisphosphate 3-kinase catalytic subunit beta isoform (PIK3CB, Homo sapiens, UniProt P42338)
mnmE: mnmE (Escherichia coli, UniProt P25522)
PIKFYVE: 1-phosphatidylinositol 3-phosphate 5-kinase (PIKFYVE, Homo sapiens, UniProt Q9Y2I7)
NAD-dependent histone deacetylase SIR2: NAD-dependent histone deacetylase SIR2 (Saccharomyces cerevisiae S288c, UniProt P06700)
UCK2: Uridine-cytidine kinase 2 (UCK2, Homo sapiens, UniProt Q9BZX2)

Structure (SMILES) | target | technique | pH | setting | Kd [µM]
C=CC(=O)N1CCC(C(=O)NCC(=O)N2CCN(c3nc(-c4cnc(N)nc4C(F)F)nc(N4CCOCC4)n3)CC2)CC1 | PIK3CB |  |  |  | 0.00085
Nc1nc(=O)c2c([nH]1)NC[C@@H](CNc1ccc(C(=O)N[C@@H](CCC(=O)O)C(=O)O)cc1)N2C=O | mnmE | ITC | pH 7.5 |  | 0.2
CCCOc1ccc2[nH]c(C)c(/C=C/C(=O)c3ccncc3)c2c1 | PIKFYVE | competition with immobilised ligand |  |  | 0.0065
Nc1nc2c(c(=O)[nH]1)N1CN(c3ccc(C(=O)N[C@@H](CCC(=O)O)C(=O)O)cc3)C[C@H]1CN2 | mnmE | ITC |  |  | ~1
CO[C@H]1O[C@H](CO)[C@@H](O)[C@H](O)[C@@H]1O | ZG16 (Homo sapiens, UniProt O60844) | NMR |  |  | 15000
CC(=O)O[C@H]1C(O)O[C@H](COP(=O)(O)OP(=O)(O)OC[C@H]2O[C@@H](n3cnc4c(N)ncnc43)[C@H](O)[C@@H]2O)[C@H]1O (stereo partly drawn) | NAD-dependent histone deacetylase SIR2 | SPR |  |  | 0.304
Cc1cc2nc3c(=O)[nH]c(=O)nc-3n(C[C@H](O)[C@H](O)[C@H](O)COP(=O)(O)OP(=O)(O)OC[C@H]3O[C@@H](n4cnc5c(N)ncnc54)[C@H](O)[C@@H]3O)c2cc1C | LRP1 (Homo sapiens, UniProt Q07954) |  |  | lysate | 43.9
O=c1ccn([C@@H]2O[C@H](CO)[C@@H](O)[C@H]2O)c(=O)[nH]1 | UCK2 | fluorescence |  |  | 0.0058
C=CC(=O)N1CCC(C(=O)N(C)CC(=O)N2CCN(c3nc(-c4cnc(N)nc4C(F)F)nc(N4CCOCC4)n3)CC2)CC1 | PIK3CB |  |  |  | 0.0036
CCOc1ccc2[nH]c(C)c(/C=C/C(=O)c3ccncc3)c2c1 | PIKFYVE | competition with immobilised ligand |  |  | 0.023
Nc1ncnc2c1ncn2[C@@H]1O[C@H](COP(=O)(O)OP(=O)(O)OC[C@H]2OC(O)[C@H](O)[C@@H]2O)[C@@H](O)[C@H]1O (stereo partly drawn) | NAD-dependent histone deacetylase SIR2 | SPR |  |  | 2.95
CN1c2c([nH]c(N)nc2=O)NC[C@@H]1CNc1ccc(C(=O)N[C@@H](CCC(=O)O)C(=O)O)cc1 | mnmE | ITC | pH 7.5 |  | 1.1
O=C(O)c1cccc(Nc2cc(N3CCCCCC3)c3noc4c3c2C(=O)c2ccccc2-4)c1 | Urokinase plasminogen activator surface receptor (Homo sapiens, UniProt Q03405) |  |  |  | 0.19
Cc1[nH]c2ccc(OC(C)C)cc2c1/C=C/C(=O)c1ccncc1 | PIKFYVE | competition with immobilised ligand |  |  | 0.051
[N-]=[N+]=N[C@@H]1[C@H](O)[C@@H](CO)O[C@H]1n1ccc(=O)[nH]c1=O | UCK2 | fluorescence |  |  | 0.0134
